This note sets out measurements from ChEMBL document CHEMBL3259668, “Synthesis of N-benzenesulfonamide-1H-pyrazoles bearing arylsulfonyl moiety: novel celecoxib analogs as potent anti-inflammatory agents” (Eur J Med Chem, 2014).

Structures are written as SMILES.

In general, LD50 refers to the dose at which mortality reaches 50%. Broadly, the inhibition is the change of the read-out against control, counted positive when it falls. Higher therefore signals strong suppression.

In data set [1] the test system is Rattus norvegicus. The data set is described as follows: Antiinflammatory activity in ip dosed Sprague-Dawley rat assessed as inhibition of carrageenan-induced foot paw edema after 2 hrs by plethysmometer analysis. It counts as functional. The settings on record: Sprauge-Dawley. In a few lines:
(§1)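 Rats fasted at least 16 h with free access to water. Compounds were given as a suspension in 0.5% methyl cellulose, with a vehicle-only negative control group. Paw volume was measured by water displacement on a plethysmometer before and after treatment. Inhibition (%) = (1 − D/C) × 100, where D and C are the paw-volume changes in treated and control groups.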

Data set [2] in a line: Toxicity in ip dosed mouse assessed as behavioral changes and death during observation up to 72 hrs. The settings on record: in vivo. In kind it is organism-based. In a few lines:
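Male mice in groups, given test compounds intraperitoneally at various doses. Watched continuously for up to 6 h, then kept under observation for 72 h, recording all behavioural changes and deaths. Percentage of deaths at each dose was converted to probits to calculate LD50 (mM/kg).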

Data set [3] relates to Rattus norvegicus. The data set is described as follows: Antiinflammatory activity in ip dosed Sprague-Dawley rat assessed as inhibition of carrageenan-induced foot paw edema after 3 hrs by plethysmometer analysis. In kind it is functional. The settings on record: Sprauge-Dawley. A digest of the protocol:
as §1
Background: In the carrageenan paw model, swelling and tenderness develop within hours.

Data set [4] deals with Mus musculus. Kind of data set: Analgesic activity in ip dosed albino Swiss mouse after 1 hr by hot plate test. In kind it is functional. In a few lines: (§2)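 Mice given a single intraperitoneal dose of test compound (5-200 mg/kg). Reaction time on the hot plate was measured before treatment as the control and again at 15, 30, 60 and 120 min after injection, with a 60 s cut-off. Each animal served as its own control.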
On the technique in general: Thermal pain tests record how soon the animal reacts.

Data set [5] has as its system Mus musculus. Kind of data set: Analgesic activity in ip dosed albino Swiss mouse after 2 hrs by hot plate test. In kind it is functional. In a few lines:
as §2

Data set [6] concerns Rattus norvegicus. The data set is described as follows: Antiinflammatory activity in ip dosed Sprague-Dawley rat assessed as inhibition of carrageenan-induced foot paw edema after 1 hr by plethysmometer analysis. It counts as functional. Particulars: Sprauge-Dawley. A digest of the protocol: as §1
Data set [7] relates to Mus musculus. Kind of data set: Analgesic activity in ip dosed albino Swiss mouse after 0.5 hrs by hot plate test. In kind it is functional. A digest of the protocol: as §2
In data set [8] the test system is Rattus norvegicus. The data set is described as follows: Gastrointestinal toxicity in albino rat assessed as ulcer index at 100 umol/kg, po qd for 3 days measured 6 hrs after last dose. The settings on record: in vivo, 100 µmol/kg.
The species entered for a further data set is Ovis aries. Kind of data set: Selectivity index, ratio of ovine COX2 to ovine COX1.
Data set [9] has as its target T1, Prostaglandin G/H synthase 1 (Ovis aries) (UniProt P05979).
T1 sequence (whole entry): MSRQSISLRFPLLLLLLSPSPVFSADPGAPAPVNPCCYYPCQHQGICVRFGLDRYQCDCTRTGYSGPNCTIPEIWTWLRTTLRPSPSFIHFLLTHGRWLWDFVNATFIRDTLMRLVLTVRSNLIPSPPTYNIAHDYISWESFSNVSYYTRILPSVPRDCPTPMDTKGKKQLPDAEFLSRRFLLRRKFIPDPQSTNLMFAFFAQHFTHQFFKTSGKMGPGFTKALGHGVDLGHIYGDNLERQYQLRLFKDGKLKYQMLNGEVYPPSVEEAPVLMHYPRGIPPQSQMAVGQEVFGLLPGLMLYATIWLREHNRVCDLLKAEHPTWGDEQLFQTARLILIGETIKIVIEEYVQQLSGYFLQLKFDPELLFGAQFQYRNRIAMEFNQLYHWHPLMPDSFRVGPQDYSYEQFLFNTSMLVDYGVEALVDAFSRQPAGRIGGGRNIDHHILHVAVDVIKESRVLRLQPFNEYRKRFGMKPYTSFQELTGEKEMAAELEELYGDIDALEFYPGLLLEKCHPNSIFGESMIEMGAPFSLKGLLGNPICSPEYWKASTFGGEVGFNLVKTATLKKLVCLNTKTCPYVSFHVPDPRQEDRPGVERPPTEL
Kind of data set: Inhibition of ovine COX1 at 5 uM.

As for `Cc1ccc(/C(CS(=O)(=O)c2ccccc2)=N\Nc2ccccc2)cc1`, the ED50 in the data set with Rattus norvegicus [1] amounted to 181 µM/kg; in the data set on Rattus norvegicus [3], 169 µM/kg; in the data set with Mus musculus [4], 260 µM/kg; in the data set with Mus musculus [5], 288 µM/kg; in the data set on Rattus norvegicus [6] it was 280 µM/kg; in the data set on Mus musculus [7], 220 µM/kg. In data set [2], the LD50 at 72 h turned out to be 11500 µmol/kg.
As to `Cc1ccc(C(=O)CS(=O)(=O)c2ccccc2)cc1`, the ED50 came to 137 µM/kg with Rattus norvegicus [1]; 133 µM/kg in the data set with Rattus norvegicus [3]; 408 µM/kg in the data set with Mus musculus [4]; 434 µM/kg in the data set with Mus musculus [5]; 145 µM/kg in the data set on Rattus norvegicus [6]; 168 µM/kg in the data set on Mus musculus [7]. Besides, the LD50 at 72 h in data set [2] is 14300 µmol/kg.
In the case of `CC(=O)c1nn(-c2ccc(S(N)(=O)=O)cc2)c(-c2ccc(C)cc2)c1S(=O)(=O)c1ccccc1`, the ED50 in the data set with Rattus norvegicus [1] was found to be 102 µM/kg; with Rattus norvegicus [3] it was 95 µM/kg; with Mus musculus [4], 147 µM/kg; with Mus musculus [5], 147 µM/kg; in the data set with Rattus norvegicus [6], 112 µM/kg; in the data set with Mus musculus [7], 50 µM/kg. Moreover, the LD50 at 72 h in data set [2] was 10100 µmol/kg. The UI with Rattus norvegicus [8] is given as 2.25. The Selectivity Index in the data set filed under Ovis aries stood at 1.83. The compound also had an inhibition in data set [9] of 18%.
For `O=S(=O)(C/C(=N/Nc1ccccc1)c1ccccc1)c1ccccc1`, the ED50 in the data set with Rattus norvegicus [1] was found to be 248 µM/kg; with Rattus norvegicus [3] it was 256 µM/kg; in the data set on Mus musculus [4] it was 319 µM/kg; with Mus musculus [5], 345 µM/kg; in the data set with Rattus norvegicus [6], 270 µM/kg; in the data set with Mus musculus [7], 285 µM/kg. The LD50 at 72 h in data set [2] worked out at 14600 µmol/kg.
Regarding `O=C(CS(=O)(=O)c1ccccc1)c1ccc(Br)cc1`, the ED50 with Rattus norvegicus [1] came out at 350 µM/kg; with Rattus norvegicus [3] it was 327 µM/kg; with Mus musculus [4], 318 µM/kg; with Mus musculus [5] it was 318 µM/kg; in the data set on Rattus norvegicus [6], 550 µM/kg; in the data set on Mus musculus [7] it was 218 µM/kg. Besides, the 50% lethal dose (LD50) at 72 h in data set [2] amounted to 12400 µmol/kg.
For `Cc1ccc(S(=O)(=O)CC(=O)c2ccc(Br)cc2)cc1`, the ED50 worked out at 213 µM/kg in the data set with Rattus norvegicus [1]; 200 µM/kg in the data set with Rattus norvegicus [3]; 69 µM/kg in the data set on Mus musculus [4]; 66 µM/kg with Mus musculus [5]; 213 µM/kg in the data set on Rattus norvegicus [6]; 73 µM/kg in the data set on Mus musculus [7]. Also, the LD50 at 72 h in data set [2] came to 12700 µmol/kg.
On to `CC(=O)c1nn(-c2ccc(S(N)(=O)=O)cc2)c(-c2ccc(Br)cc2)c1S(=O)(=O)c1ccc(C)cc1`, for which the ED50 with Rattus norvegicus [1] was 54 µM/kg; with Rattus norvegicus [3], 51 µM/kg; in the data set with Mus musculus [4], 195 µM/kg; in the data set with Mus musculus [5] it was 204 µM/kg; with Rattus norvegicus [6], 75 µM/kg; in the data set on Mus musculus [7], 69 µM/kg. Besides, the LD50 at 72 h in data set [2] was 7100 µmol/kg. The UI in the data set with Rattus norvegicus [8] is 0.98. Moreover, in the data set listed under Ovis aries, the Selectivity Index turned out to be 13. This compound returned an inhibition in [9] of 3%.
Regarding `Cc1ccc(/C(CS(=O)(=O)c2ccccc2)=N\O)cc1`, the ED50 in the data set on Rattus norvegicus [1] was determined as 238 µM/kg; with Rattus norvegicus [3] it was 237 µM/kg; in the data set on Mus musculus [4], 203 µM/kg; in the data set on Mus musculus [5], 200 µM/kg; in the data set with Rattus norvegicus [6], 271 µM/kg; with Mus musculus [7] it was 212 µM/kg. Also, the LD50 at 72 h in data set [2] was 9000 µmol/kg.
For the compound `CC(=O)c1nn(-c2ccc(S(N)(=O)=O)cc2)c(-c2ccc(Br)cc2)c1S(=O)(=O)c1ccccc1`, the ED50 in the data set with Rattus norvegicus [1] came to 64 µM/kg; in the data set on Rattus norvegicus [3], 68 µM/kg; in the data set with Mus musculus [4] it was 81 µM/kg; with Mus musculus [5], 80 µM/kg; in the data set with Rattus norvegicus [6], 87 µM/kg; in the data set with Mus musculus [7] it was 57 µM/kg. The median lethal dose (LD50) at 72 h in data set [2] turned out to be 7100 µmol/kg. For the same compound, in the data set with Rattus norvegicus [8], the UI came out at 2.86. The Selectivity Index in the data set filed under Ovis aries was determined as 0.79. In [9], this compound yielded an inhibition of 34%.
For `CC(=O)c1nn(-c2ccc(S(N)(=O)=O)cc2)c(-c2ccccc2)c1S(=O)(=O)c1ccccc1`, the ED50 in the data set on Rattus norvegicus [1] was determined as 376 µM/kg; in the data set with Rattus norvegicus [3] it was 372 µM/kg; with Mus musculus [4], 261 µM/kg; in the data set on Mus musculus [5], 261 µM/kg; in the data set on Rattus norvegicus [6], 363 µM/kg; in the data set with Mus musculus [7] it was 311 µM/kg. Besides, the LD50 at 72 h in data set [2] was found to be 10100 µmol/kg.
For the compound `O=C(CS(=O)(=O)c1ccccc1)c1ccccc1`, the ED50 amounted to 232 µM/kg with Rattus norvegicus [1]; 242 µM/kg in the data set with Rattus norvegicus [3]; 158 µM/kg in the data set on Mus musculus [4]; 145 µM/kg with Mus musculus [5]; 238 µM/kg in the data set on Rattus norvegicus [6]; 250 µM/kg in the data set with Mus musculus [7]. Also, the LD50 at 72 h in data set [2] is 19700 µmol/kg.
Regarding `Cc1ccc(-c2cc(C(F)(F)F)nn2-c2ccc(S(N)(=O)=O)cc2)cc1` [CELECOXIB], the ED50 is 89 µM/kg with Rattus norvegicus [1]; 86 µM/kg with Rattus norvegicus [3]; 72 µM/kg in the data set with Mus musculus [4]; 70 µM/kg with Mus musculus [5]; 89 µM/kg in the data set with Rattus norvegicus [6]; 156 µM/kg in the data set with Mus musculus [7]. In addition, the LD50 at 72 h in data set [2] was found to be 9800 µmol/kg. In addition, the UI with Rattus norvegicus [8] is 0.92.
Turning to `O=S(=O)(C/C(=N/O)c1ccccc1)c1ccccc1`, the ED50 in the data set on Rattus norvegicus [1] amounted to 245 µM/kg; in the data set on Rattus norvegicus [3], 256 µM/kg; in the data set with Mus musculus [4], 265 µM/kg; with Mus musculus [5], 244 µM/kg; in the data set with Rattus norvegicus [6], 285 µM/kg; in the data set on Mus musculus [7] it was 320 µM/kg. For the same compound, the LD50 at 72 h in data set [2] came out at 17400 µmol/kg.
